Screening data (PubChem)
KCNQ1 block: blocks the human KCNQ1 potassium channel; 310,000 compounds, 1.3% hits; CHO-K1 KCNQ1, FluxOR thallium flux fluorescence; stronger effect = higher value; B-score at 10 µM; P51787;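 active = compounds whose thallium flux B-score, printed positive for inhibition, exceeds three library SD while starting fluorescence stays within three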;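 note: channel opened by potassium depolarization with thallium stimulus after 20 min compound exposure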
KCNK9 inh: human KCNK9 channel inhibition; Q9NPC2; HEK293 KCNK9, FluxOR thallium flux fluorescence; stronger effect = lower value; B-score at 10 µM; 310,000 compounds, 1.2% hits;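 active = ratio B-score over 3 SD below the library mean, with starting fluorescence within 5 SD of its mean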;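 note: negative B-score means less thallium flux so channel inhibition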
Kir21 inh: Kir2.1 (mouse) channel inhibition; P35561; HEK293-Kir2.1, FluxOR thallium flux fluorescence; stronger effect = lower value; B-score at 10 µM; 310,000 compounds, 0.85% hits;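 active = fluorescence ratio B-score at or below minus 3 SD of library scores, with starting-brightness B-score within 2 SD, cut at about -4.2 in these data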;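 note: channel flux triggered by added potassium and thallium sulfate stimulus; B-score of peak minus minimum fluorescence over baseline after thallium stimulus; more negative B-score means stronger Kir2.1 block with less thallium influx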
KCNK3 inh: human KCNK3 channel inhibition, primary screen. CHO-KCNK3 thallium flux, FluxOR fluorescence; stronger effect = lower value. O14649. AID 602410. 340,000 compounds, 0.84% hits. B-score at 10 µM;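 active = B-score under library mean minus 4 SD, starting fluorescence ratio at most library mean plus 5 SD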;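 note: more negative B-score means stronger inhibition of thallium flux through KCNK3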
Target sequence (O14649 whole entry, looked up): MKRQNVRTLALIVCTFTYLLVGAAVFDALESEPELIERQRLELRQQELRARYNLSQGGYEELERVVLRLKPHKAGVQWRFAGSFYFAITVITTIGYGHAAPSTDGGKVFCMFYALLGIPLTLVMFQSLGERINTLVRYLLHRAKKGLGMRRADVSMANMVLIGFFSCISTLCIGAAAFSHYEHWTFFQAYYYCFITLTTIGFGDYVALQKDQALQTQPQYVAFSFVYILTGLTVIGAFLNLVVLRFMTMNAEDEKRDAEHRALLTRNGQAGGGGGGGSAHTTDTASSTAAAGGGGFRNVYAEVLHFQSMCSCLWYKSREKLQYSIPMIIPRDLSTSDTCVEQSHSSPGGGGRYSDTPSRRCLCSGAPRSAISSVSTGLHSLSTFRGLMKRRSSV
hERG rescue: hERG (human) protection from proarrhythmic block | Q12809 | activation (rescue from dofetilide block), less the hit threshold, % at 10 µM | CHO-hERG, FluxOR thallium flux, dofetilide IC70 present | 310,000 compounds, 0.51% hits;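 active = activation above the mean of controls blocked by dofetilide plus 5 SD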;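 note: thallium influx through hERG after potassium depolarization seen as dye fluorescence rise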
KCNQ1 pot: potentiators or activators of human KCNQ1 potassium channel | CHO-K1 KCNQ1, thallium flux FluxOR fluorescence; stronger effect = higher value | B-score at 10 µM | 310,000 compounds, 0.35% hits;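 active = fluorescence ratio B-score, a plate-corrected score, at least three library SD, with initial intensity B-score within 5 SD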
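assay system = KCNQ1-transfected CHO-K1 cells | medium = assay buffer with matched DMSO | probe or stimulus = depolarizing K+/Tl+ stimulus, K2SO4 and Tl2SO4 each 12.5 mM in 5x stock | dosing = single dose | incubation = dye 90 min, compound 20 min, room temperature | detection = kinetic FluxOR fluorescence, 10 s baseline plus 110 s post-stimulus | evaluation = ratio B score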
KCNK3 confirm: human KCNK3 channel inhibition, confirmation assay; AID 651638; ratio percent of control, % at 10 µM; shares compounds with KCNK3 inh; 2,400 compounds, 99% hits; CHO-KCNK3 thallium flux, FluxOR fluorescence; 0% buffer, 100% carvedilol maximal block;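 active = ratio percent of control, averaged over triplicates, above buffer control mean plus 5 SD, cut at about 64% in these data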;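 note: ratio is the fluorescence rise from min to max over baseline after thallium stimulus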
KCNK3 uninduced: counter-screen for KCNK3 inhibitors: effect in non-induced cells. non-induced KCNK3 parental cells, FluxOR thallium flux; stronger effect = lower value. thallium flux ratio (lower = more inhibition) at 10 µM. 2,400 compounds, 40% hits. shares compounds with KCNK3 inh;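 active = thallium flux ratio, averaged over three wells, more than 5 SD below the buffer control mean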;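 note: host cells are CHO cells without KCNK3 induction; ratio is peak minus trough fluorescence over baseline then normalized to buffer controls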
Numbers without * were called inactive; i = inactive; nt = no result given. Shown are actives, neighbours in structure and some others; about 3.8% of the full set was active somewhere.

SMILES	KCNQ1 block	KCNK9 inh	Kir21 inh	KCNK3 inh	hERG rescue	KCNQ1 pot	KCNK3 confirm	KCNK3 uninduced
Cc1cccn2c(=O)c(/C=C(\C#N)S(=O)(=O)c3ccccc3)c(N3CCN(Cc4ccccc4)CC3)nc12	i	i	-1.44	-10.2*	-16.8	i	107.7*	i
O=C(NNC(=O)c1cc(-c2ccccc2)nc2ccccc12)Nc1cccc(Cl)c1	13*	i	1.22	-9.9*	-22.1	i	114.7*	i
Cc1ccc(C)c(N2CCN(S(=O)(=O)c3cccc4cccnc34)CC2)c1	i	i	-1.62	-9.85*	-10.4	i	115.7*	0.149*
Cc1cc(C)c(C#N)c(SCC(=O)c2ccc(Cl)cc2Cl)n1	i	i	1.06	-10.1*	-3.0	i	108.3*	0.153*
COc1ccc(OC)c(S(=O)(=O)n2cnc3cc(C)c(C)cc32)c1	i	i	-0.38	-11.2*	-4.8	i	98.7*	i
COCCNC(=O)c1ccccc1NC(=O)Cc1ccccc1[N+](=O)[O-]	i	i	1.19	-9.87*	-11.9	i	0.0	i
COc1cc(OC)cc(C(=O)N[C@H](C(=O)NCc2ccc(F)cc2)C(C)C)c1	i	i	1.03	i	-12.0	i	nt	nt
Cn1c(SCc2ccc(Br)cc2)nc2ccccc2c1=O	i	i	-0.26	-9.51*	-3.1	i	122.7*	0.133*
O=S(=O)(c1cc(Br)ccc1Br)N1CCCCCC1	i	i	-0.45	-11*	-3.9	i	128.7*	0.137*
O=C(NCC1CCCO1)c1cccc(NS(=O)(=O)c2ccc(Br)cc2)c1 (centres undefined)	i	i	-0.02	i	-10.2	i	nt	nt
O=C1OC[C@H](Cc2ccc3c(c2)OCO3)/C1=C\c1ccc2c(c1)OCO2	i	i	0.33	-9.73*	-10.8	i	133.3*	i
CCOc1cccc(C(=O)Nc2cccc(C(C)=O)c2)c1	i	i	-4.04	i	-6.3	i	nt	nt
COc1ccc(C)cc1S(=O)(=O)N1CCN(C(=O)c2ncoc2-c2ccccc2F)CC1	i	i	-1.59	i	-11.6	i	nt	nt
CC(C)(C#N)NC(=O)C1CCCN1S(=O)(=O)c1ccc2ccccc2c1 (centres undefined)	i	i	1.3	i	-4.0	i	nt	nt
O=C1C(Cl)=C(NCCc2ccccc2)C(=O)c2ccccc21	nt	nt	nt	-13.5*	nt	nt	160.7*	0.0653*
Cc1ccc(CNC(=O)CC2(CC3=NS(=O)(=O)c4ccccc4N3)CCCC2)cc1	i	i	0.59	i	-12.1	i	nt	nt
C(=C\c1ccccc1)/C=N/N1CCN(Cc2ccccc2)CC1	i	i	1.44	i	-9.7	i	nt	nt
O=C(CSc1nnnn1-c1ccc(C(=O)O)cc1)NC1CC1	i	i	0.98	i	-9.4	i	nt	nt
Cc1noc(C)c1CSc1nc2[nH]ncc2c(=O)n1-c1ccccc1	i	i	-0.91	i	-7.5	i	nt	nt
O=S(=O)(c1ccccc1)N1CCN=C1SCc1c(F)cccc1Cl	i	i	-0.23	-11.3*	-19.2	i	121.3*	0.139*
Cc1ccccc1OCc1nc2ccccc2c(=O)n1/N=C/c1c[nH]c2ccccc12	i	i	0.16	i	-3.8	i	nt	nt
COc1cc(Cl)c(C)cc1NC(=O)CN(C)Cc1cccc(OC)c1OC	i	i	-2.87	-12.9*	-8.3	i	98.7*	i
CCCCN(Cc1ccco1)C(=O)C1CCCN(c2ncnc3c2nc2n3CCCCC2)C1 (centres undefined)	i	i	0.08	-11.4*	-15.2	i	97.0*	i
COCCCN(C(=S)Nc1cc(Cl)cc(Cl)c1)C(C)c1ccccn1 (centres undefined)	8*	i	1.31	-10.7*	-8.0	i	123.0*	0.158*
